Source: PubChem
Insulin prom inh – TRM-6 insulin promoter activity inhibition; inhibition, % at 2 µM; TRM-6 cells (human fetal islet line), insulin promoter-eGFP reporter, imaging; reporter expression induced with tamoxifen; actives 0.9% (n = 130,000);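 active = inhibition above the mean plus 3 SD, with well images judged a real hit on visual review, cut at about 60% in these data, passing the limit was not always enough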
HSV augment – HSV replication enhancement; HSV replication augmentation in cells, fold increase; maximum fold increase; actives 0.005% (n = 220,000); AID 1956; in the data active = maximum fold increase above about 1.5; tested in PC3 cells
Dynein cargo inh – dynein cargo transport inhibition; AID 1381; actives 0.47% (n = 220,000); z-score, hits read low; 3617.4 mouse cells, GR-EGFP nuclear translocation imaging; test concentration mostly 20 µM; stimulated with dexamethasone, 1 µM; hits give low values;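 active = plate z-score of nuclear minus cytoplasmic receptor signal below a set negative limit, without overly bright fluorescence or cell loss, cut at about -3.5 in these data, passing the limit was not always enough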;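 note: z-score of nuclear minus cytoplasmic ring GR-EGFP intensity difference per well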
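Buffer or medium: tet-free, stripped-serum medium; Also added: dexamethasone, 1.0 µM final; Technique: high-content fluorescence imaging after fixation; Times: 48 h induction, 1 h compound, 30 min dex at 37 °C; Read-out: per-cell GR-EGFP intensity, nucleus versus surrounding cytoplasmic ring, well-averaged.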
Ins promoter up – MIN6 insulin promoter up-regulation; MIN6 insulin promoter-GFP reporter, high-content imaging; hits give high values; z-score at 5 µM; actives 0.3% (n = 190,000); AID 1625;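 active = z-score above 3 at 5 µM with at least 500 cells counted in the well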
Furin inhibitor – inhibitors of human furin; P09958; purified furin, fluorogenic substrate cleavage; inhibition, % at 20 µM or 30 µM; actives 0.061% (n = 220,000); AID 463115; in the data active = inhibition above about 25%
Target sequence (P09958 108-714 limits assumed): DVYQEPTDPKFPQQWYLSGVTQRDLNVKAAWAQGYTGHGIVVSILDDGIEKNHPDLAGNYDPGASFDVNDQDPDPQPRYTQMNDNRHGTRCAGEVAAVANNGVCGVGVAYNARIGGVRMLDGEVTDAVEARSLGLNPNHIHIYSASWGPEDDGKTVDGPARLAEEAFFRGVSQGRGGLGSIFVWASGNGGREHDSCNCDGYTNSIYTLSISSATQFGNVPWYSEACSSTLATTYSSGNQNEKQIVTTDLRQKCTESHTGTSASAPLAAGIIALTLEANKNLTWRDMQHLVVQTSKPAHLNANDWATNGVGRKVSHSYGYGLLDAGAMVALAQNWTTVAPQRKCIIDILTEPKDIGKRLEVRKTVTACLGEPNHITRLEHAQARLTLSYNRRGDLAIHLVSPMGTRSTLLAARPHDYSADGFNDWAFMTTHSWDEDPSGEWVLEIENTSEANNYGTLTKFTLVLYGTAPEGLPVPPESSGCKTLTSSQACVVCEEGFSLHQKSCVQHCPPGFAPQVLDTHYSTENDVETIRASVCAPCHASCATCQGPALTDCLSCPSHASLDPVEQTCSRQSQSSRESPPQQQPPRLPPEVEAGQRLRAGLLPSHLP
Autophagy HCS – modulators of autophagy; MEF GFP-LC3 puncta imaging; test concentration mostly 10 µM; actives 0.98% (n = 190,000); AID 463193; calls only at 10 µM (by protocol);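 active = percentage of spot-positive cells more than 3 SD above its plate mean, without a fluorescence outlier flag or 80% toxicity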;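 note: spot-positive cell cutoff set from DMSO-treated cells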
Dynein inh conf – dynein cargo transport inhibition, confirmation. calls only at 20 µM. 3617.4 GR-EGFP nuclear translocation imaging, dexamethasone-induced. AID 463116. shares compounds with Dynein cargo inh. actives 69% (n = 1,000);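 active = inhibition of receptor movement into the nucleus at or above a set limit in both runs, with normal cell brightness and cell count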;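 note: dexamethasone at 1 µM final in well for 30 min; nuclear minus cytoplasmic GR-EGFP mean intensity difference in channel 2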
Numbers without * were called inactive; i = inactive; u = inconclusive; x = not tested or not shown; + = active, no number. Compounds with a hit are over-represented: about 2% of the library has one in this group of screens.

SMILES | Insulin prom inh | HSV augment | Dynein cargo inh | Ins promoter up | Furin inhibitor | Autophagy HCS | Dynein inh conf
Cc1ccc(S(=O)(=O)NC2OC(=O)C(Cl)=C2Cl)cc1 (stereo not given) | -12 | i | -3.6* | -0.4 | -12 | i | i
Cc1c(NS(=O)(=O)c2ccccc2)c(=O)n(-c2ccccc2)n1C | 22 | i | -0.12 | 0.06 | -22 | i | x
COC(=O)c1cc(=O)n(Cc2cccs2)c(=Nc2ccccc2)s1 | x | i | -4.4* | 0.11 | -12 | x | +
Cc1ccc2[nH]c(=O)c(CN(CC3CCCO3)C(=S)NCc3ccco3)cc2c1 (stereo not given) | -67 | i | -0.022 | 0.95 | -12 | i | x
CC(=O)n1cc(N(C(=O)CCl)c2ccc(C)cc2)c2ccccc21 | x | i | -6* | -0.95 | -19 | x | +
O=C(N/N=C/c1c(O)n(-c2ccccc2Cl)c(=O)c2ccccc12)C1COc2ccccc2O1 (stereo not given) | -184 | i | -0.54 | 0.41 | -9 | i | x
CCN1C(=O)C(O)(CC(=O)c2ccc(-n3cccc3)cc2)c2ccccc21 (stereo not given) | x | i | -0.44 | 0.46 | -20 | i | x
c1ccc(-c2ccc(-c3nccc4ccccc34)[nH]2)cc1 | x | i | -4.6 | 4.4* | 0 | x | i
Cc1cc(/C=C2\Sc3ccccc3N2C)cc(C)[n+]1CC1CCCO1 (stereo not given) | x | x | -5.6 | u | -26 | + | i
Cc1ccc(N2C(=O)CC(Sc3ncn[nH]3)C2=O)cc1C (stereo not given) | 60 | i | -6* | 0.12 | 2 | i | i
O=C(/C=C/c1cc[n+](CC(=O)c2ccc3cccc4c3c2CC4)cc1)c1ccc2cccc3c2c1CC3 | x | i | -0.59 | -0.15 | -14 | x | x
COc1ccccc1CNC(=O)N/C=C/c1ccc(Cl)cc1 | -82 | i | -0.66 | 0.03 | -35 | i | x
CC(NC(=O)/C(=C\c1ccco1)NC(=O)c1ccccc1Br)C(=O)O (stereo not given) | x | i | -0.79 | -0.53 | -21 | i | x
NC(=O)C(=CNc1nc(-c2ccc(Cl)c(Cl)c2)cs1)C(N)=O | x | i | 0.2 | -0.51 | -7 | x | x
O=C(NC(=S)Nc1nc2c(s1)CSc1ccccc1-2)c1ccccc1 | 25 | i | -3.5* | x | -10 | i | i
C[C@H](NC(N)=O)C(=O)OCC(=O)NCc1cccs1 | 6 | i | 0.34 | -1 | -16 | i | x
C=CCOc1ccc(C2N3CC4(CC)CN2CC(CC)(C3)C4=O)cc1 (stereo not given) | x | i | -0.19 | 0.64 | -16 | i | x
O=C(NC1CCCCC1)C(c1cccnc1)N(C(=O)CCl)c1cccc(Cl)c1 (stereo not given) | i | i | -4.3* | -1.2 | -32 | i | +
CC(C)CC(=O)/C=C/n1c(=S)oc2ccccc21 | 7 | i | -4* | -0.32 | -25 | i | +
COc1ccc(C2C(C(C)=O)=C(C)Nc3ncnn32)cc1OC (stereo not given) | 31 | i | -0.09 | x | -23 | i | x
COc1ccccc1NC1=C(NC(C)=O)C(=O)c2ccccc2C1=O | x | i | -5.1* | 0.14 | -17 | i | u
Cc1ccsc1/C=C/C1=Cc2c(sc(NC(=O)CSc3n[nH]c(N)n3)c2C#N)C(C)(C)C1 | -61 | i | -3.6* | x | -1 | i | i
Cc1nc2c(ccc3nc(NC(=O)c4ccc(S(=O)(=O)N(C)C)cc4)sc32)s1 | x | i | -4.1* | -0.03 | -29 | i | i
COc1ccc(/C=C/C(=O)c2cc3c(cc2N)OCO3)cc1 | -40 | i | -0.55 | 0.85 | -7 | i | x
O=C(/C=C/c1ccc(O)c(O)c1)c1ccccc1O | x | i | -5.4* | -1.5 | -9 | x | +
SMILES | Insulin prom inh | HSV augment | Dynein cargo inh | Ins promoter up | Furin inhibitor | Autophagy HCS | Dynein inh conf
COc1cccc(/C=C/C(=O)OCC(=O)NCCC2=CCCCC2)c1 | -14 | i | -0.22 | -0.08 | -18 | i | x
CNCc1ccccc1Sc1cc(O)ccc1O | x | i | -4* | x | -16 | i | +
c1ccc(C(CN2CCOCC2)c2ccccc2)cc1 | x | i | 0.37 | -0.3 | -20 | i | x
COc1ccc(CCN=C(N)NS(=O)(=O)c2ccc(C)cc2)cc1OC | 13 | i | -0.23 | -0.92 | -10 | i | x
O=C(O)Cn1cc(/C=C2/NC(=O)N(c3ccc(Cl)cc3)C2=O)c2ccccc21 | 18 | i | -0.36 | 0.86 | -4 | i | x
Cn1c(=O)c(Nc2ccc(O)cc2)c2c3c(cccc31)C(=O)c1ccccc1-2 | 19 | u | 0.14 | -2 | -8 | i | x
O=C(CCCC(=O)NCc1ccc(F)cc1)NCc1ccc(F)cc1 | x | i | -0.22 | -0.05 | -20 | i | x
CS(=O)(=O)N(CC(=O)N1CCCCCC1)c1ccccc1 | 44 | i | 2.1 | 0.18 | -1 | i | x
Cc1ccccc1-n1sc2cc(F)ccc2c1=O | -124 | i | -4.8* | 1.6 | -23 | i | +
Cn1c(=S)oc2ccccc21 | x | i | -0.81 | 0.1 | -17 | x | x
CCCCS(=O)(=O)/C=C\C=C/S(=O)(=O)CCCC | x | x | -3.8 | -0.4 | -11 | i | +
COC(=O)c1cc(=O)n(CCc2ccc(OC)c(OC)c2)c(=Nc2ccc(F)c(Cl)c2)s1 | x | i | -4* | -0.49 | -5 | i | +
Cc1nc2ccccc2c(=O)n1/N=C/c1ccc([N+](=O)[O-])o1 | x | i | -4* | 0.23 | 0 | x | +
O=[N+]([O-])c1ccc2[nH]c(O)c(N=NC3CS(=O)(=O)CC3O)c2c1 (stereo not given) | x | i | -0.89 | -0.51 | 9 | x | x
COC(=O)/C=C1\OC(c2ccccc2)=CC1=O | 30 | i | -0.62 | -0.11 | -19 | i | x
O=Cc1[nH]c2ccccc2c1N(C(=O)CCl)c1ccccc1 | x | i | -7.6 | 0.74 | -5 | x | +
COCCNC(=O)/C(C#N)=C/C=C/c1ccccc1[N+](=O)[O-] | x | i | -3.5* | -0.31 | -12 | i | +
O=C(/C=C/c1ccc(F)cc1)c1ccccc1Br | -9 | i | -5.7* | -0.24 | -20 | i | +
COC(=O)c1cc(=O)n(-c2ccccc2)c(=Nc2ccccc2)s1 | 5 | i | -3.9* | -1.5 | -13 | i | +
C=CCNC(=O)COC(=O)c1ccc(Sc2nncn2C)c([N+](=O)[O-])c1 | -14 | x | -1.3 | 0.54 | -37 | i | x
CCCn1nc(C(=O)OCC(=O)NC(C)c2ccccc2)c2ccccc2c1=O (stereo not given) | x | i | 0.31 | -0.53 | -25 | i | x
C=CCC1(N(C(C)=O)c2ccccc2)CCCCC1 | x | i | 1.1 | -0.1 | -11 | i | x
CCOC(=O)c1c(-c2ccccc2)csc1NC(=O)/C(C#N)=C/c1ccc(O)c(OC)c1 | x | u | -4.7* | 1.3 | -3 | + | +
COc1ccc(CC(=O)NCc2nc(-c3ccccc3)no2)cc1 | x | i | 0.085 | -0.08 | -26 | i | x
